Results gathered from unrelated publications.
Lines come from different studies, so protocols differ.
TYK2 JH1: Non-receptor tyrosine-protein kinase TYK2, JH1 (TYK2, Homo sapiens, UniProt P29597)
TYK2: Non-receptor tyrosine-protein kinase TYK2 (TYK2, Homo sapiens, UniProt P29597)

| SMILES | target | observed | action | method | concentration | endpoint | value |
| --- | --- | --- | --- | --- | --- | --- | --- |
| Cc1c(C(=O)O)cc(-c2ccc(C3CCNCC3)cc2)c2ccc(-c3ccc(C(F)(F)F)cc3)cc12 | TYK2 JH1 | binding |  | competition with immobilised ligand | 1 µM | remaining binding | 100% |
| CC(C)(O)[C@H]1CC[C@H](Nc2ccc3ncc(-c4cccc(C(F)(F)F)c4)n3n2)CC1 | TYK2 | enzyme activity | inhibitor |  | 1 µM | remaining activity | 73.7% |
| O=C1NC(=O)c2cc(Nc3ccc(F)cc3)c(Nc3ccc(F)cc3)cc21 | TYK2 | cell-free assay |  |  | 0.5 µM | remaining signal | 80.6% |
| CC(C)(C)c1nc2c(s1)c1nc(N)ncc1c1ccc(NS(=O)(=O)c3c(F)cccc3F)c(F)c12 | TYK2 | enzyme activity | inhibitor | radiometric | 1 µM | remaining activity | 92% |
| C[C@H]1CCN(c2nccc(-c3cnn4ncccc34)n2)C1 | TYK2 | binding |  |  | 1 µM | remaining binding | 51% |
| Cc1cc(NC(=O)c2cccc3cc(-c4cccc5[nH]nc(N)c45)ccc23)ccc1F | TYK2 | enzyme activity | inhibitor |  | 0.1 µM | activity vs control | 94% |
| N[C@@H]1CCN(c2nccc(-c3cnn4ncccc34)n2)C1 | TYK2 | binding |  |  | 1 µM | remaining binding | 100% |
| CCOCCn1cc(C(=O)Nc2ccc(-n3nc(-c4cccnc4)cc3C(F)(F)F)cn2)ccc1=O | TYK2 JH1 | cell-free assay |  | competition with immobilised ligand | 1 µM | remaining binding | 100% |
| CN(c1nccc(-c2cnn3ncccc23)n1)C1CC1 | TYK2 JH1 | cell-free assay |  |  | 1 µM | remaining signal | 100% |
| O=C(Nc1cnn(-c2csc(C(=O)NC3COC3)c2)c1)Nc1c(F)cccc1Cl | TYK2 | enzyme activity | inhibitor |  | 5 µM | remaining activity | 89.3% |
| CC(=O)N1CCC(c2ccc(C(=O)NC3=NCCN3)cc2C(F)(F)F)CC1 | TYK2 JH1 | cell-free assay |  | competition with immobilised ligand | 1 µM | remaining binding | 100% |
| CS(=O)(=O)Nc1cccc(-c2csc(NC(=O)CSc3nc4nccnc4c(=O)n3CCc3ccccc3)n2)c1 | TYK2 | enzyme activity | inhibitor |  | 10 µM | inhibition | -1% |
| CN(CCCC(F)(F)F)c1nccc(-c2cnn3ncccc23)n1 | TYK2 | binding |  |  | 1 µM | remaining binding | 100% |
| CC1=C(C#N)[C@@H](c2ccc3[nH]nc(C)c3c2)C(C#N)=C(c2ccc(Cl)cc2)N1 | TYK2 JH1 | cell-free assay |  | competition with immobilised ligand | 1 µM | remaining binding | 73.1% |
| COc1cc2ncnc(Nc3ccc(Oc4ccccc4)c(C)c3C)c2cc1OC | TYK2 | enzyme activity | inhibitor |  | 1 µM | inhibition | -2% |
| C[C@@]1(Cc2ccc(C#N)cc2)C(=O)N(c2cc(Cl)cc(Cl)c2)c2ncc(C(=O)NC3(c4nc(C5CCC5)no4)CC3)n21 | TYK2 JH1 | cell-free assay |  | competition with immobilised ligand | 1 µM | remaining binding | 100% |
| Oc1cccc(-c2nc(N3CCOCC3)c3oc4ncccc4c3n2)c1 | TYK2 | cell-free assay |  |  | 0.5 µM | remaining signal | 73.6% |
| CS(=O)(=O)NCC[C@H](NC(=O)c1cncc2c1cnn2-c1ccc(F)cc1)c1ccnc(S(C)(=O)=O)c1 | TYK2 JH1 | cell-free assay |  | competition with immobilised ligand | 1 µM | remaining binding | 100% |
| Nc1ncnc2occ(-c3ccc(NC(=O)Nc4cc(C(F)(F)F)ccc4F)cc3)c12 | TYK2 JH1 | cell-free assay | inhibitor |  | 20 µM | remaining signal | 55% |
